Results as given in ChEMBL document CHEMBL3813640, “Design and synthesis of potent and selective pyridazin-4(1H)-one-based PDE10A inhibitors interacting with Tyr683 in the PDE10A selectivity pocket” (Bioorg Med Chem, 2016).
pIC50: −log10 of the molar value.

These molecules were tested against cAMP and cAMP-inhibited cGMP 3',5'-cyclic phosphodiesterase 10A (Homo sapiens, UniProt Q9Y233) (assay: Inhibition of human full length PDE10A2 expressed in African green monkey COS7 cells using [3H]cGMP as substrate preincubated for 30 mins followed by substrate addition measured after 60 mins by scintillation proximity assay).
Sequence of cAMP and cAMP-inhibited cGMP 3',5'-cyclic phosphodiesterase 10A (Q9Y233 whole entry): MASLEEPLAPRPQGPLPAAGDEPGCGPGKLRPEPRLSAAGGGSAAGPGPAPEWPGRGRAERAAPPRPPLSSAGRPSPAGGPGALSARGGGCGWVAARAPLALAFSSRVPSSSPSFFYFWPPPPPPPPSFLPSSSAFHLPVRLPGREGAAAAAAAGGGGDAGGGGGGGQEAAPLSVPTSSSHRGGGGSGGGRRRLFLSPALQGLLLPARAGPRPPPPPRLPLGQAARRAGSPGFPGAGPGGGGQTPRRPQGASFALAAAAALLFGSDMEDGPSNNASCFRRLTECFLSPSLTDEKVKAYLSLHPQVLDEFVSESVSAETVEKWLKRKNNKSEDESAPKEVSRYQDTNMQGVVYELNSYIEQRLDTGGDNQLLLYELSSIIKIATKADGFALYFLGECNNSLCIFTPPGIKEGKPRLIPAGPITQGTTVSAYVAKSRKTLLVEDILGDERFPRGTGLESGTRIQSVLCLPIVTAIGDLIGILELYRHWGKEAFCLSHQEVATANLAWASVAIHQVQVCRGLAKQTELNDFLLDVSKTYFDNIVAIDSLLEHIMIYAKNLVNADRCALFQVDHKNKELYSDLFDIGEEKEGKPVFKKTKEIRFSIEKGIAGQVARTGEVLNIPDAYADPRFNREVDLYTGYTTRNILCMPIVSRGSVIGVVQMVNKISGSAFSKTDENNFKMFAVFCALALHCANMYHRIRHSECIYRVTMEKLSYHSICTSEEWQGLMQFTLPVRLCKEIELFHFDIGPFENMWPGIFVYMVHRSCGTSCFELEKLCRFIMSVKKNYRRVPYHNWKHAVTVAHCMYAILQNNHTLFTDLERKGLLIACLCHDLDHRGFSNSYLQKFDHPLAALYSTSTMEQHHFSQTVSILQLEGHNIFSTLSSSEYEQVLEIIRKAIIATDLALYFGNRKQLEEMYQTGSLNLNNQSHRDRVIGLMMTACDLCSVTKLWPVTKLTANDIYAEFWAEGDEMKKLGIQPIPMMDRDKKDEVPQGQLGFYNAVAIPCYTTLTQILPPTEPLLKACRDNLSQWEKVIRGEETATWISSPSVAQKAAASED
Type: cell-based, COS-7
Method in brief: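 Full-length human PDE10A2 from transfected COS-7 cells, held at -70 °C. [³H]cGMP added, 60 min at rt, stopped with yttrium SPA beads containing ZnSO₄. Counted after ≥120 min settling. Inhibition set against DMSO (0%) and 10 µM papaverine (100%) wells. Duplicate or triplicate.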

Structure (SMILES) | pIC50
COc1cn(CC2CC2)nc(-c2ccnn2-c2ccccc2)c1=O | 6.77
COc1cn(C)nc(-c2ccnn2-c2ccccc2)c1=O | 6.00
Cn1c(COc2cn(CC3CC3)nc(-c3ccnn3-c3ccccc3)c2=O)nc2ccccc21 | 5.55
Cn1c(CCOc2cn(CC3CC3)nc(-c3ccnn3-c3ccccc3)c2=O)nc2ccccc21 | 7.60
COc1cn(-c2ccccc2)nc(-c2ccnn2C)c1=O | 5.62
Cn1c(OCCOc2cn(CC3CC3)nc(-c3ccnn3-c3ccccc3)c2=O)nc2ccccc21 | 8.39
Cn1c(CCCOc2cn(CC3CC3)nc(-c3ccnn3-c3ccccc3)c2=O)nc2ccccc21 | 9.09
O=c1c(OCCN2CCn3c2nc2ccccc23)cn(CC2CC2)nc1-c1ccnn1-c1ccccc1 | 9.12
COc1cn(C2CC2)nc(-c2ccnn2-c2ccccc2)c1=O | 6.89
COc1cn(CC(F)(F)F)nc(-c2ccnn2-c2ccccc2)c1=O | 6.26
Cn1c(CCCCOc2cn(CC3CC3)nc(-c3ccnn3-c3ccccc3)c2=O)nc2ccccc21 | 6.12
